Source: PubChem (Broad Institute)
T cruzi growth-1: inhibitors of T. cruzi proliferation; T. cruzi beta-gal in NIH3T3, GalScreen luminescence, 90 h; inhibition, % at 8.34 µM; 77,000 tested, 5.9% active;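 active = mean inhibition above about 93%, with at least 55% of replicates each passing it, limit read from the data, passing the limit was not always enough; inconclusive = only one of those two conditions holds; inactive = neither condition holds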
IDH1 mut inh: inhibitors of human IDH1 R132H; 70,000 tested, 0.18% active; inhibition, % at 10 µM; IDH1 R132H reductase, diaphorase/resazurin fluorescence, 60 min; AID 624101; in the data active = inhibition above about 34%; inconclusive = no clear call, values can overlap the other calls; inactive = below about 11%;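 note: 0% = DMSO and 100% = no enzyme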
Pf Dd2 inh: blocks growth of Plasmodium falciparum Dd2 parasites. P. falciparum Dd2 growth, SYBR Green, 72 h; stronger effect = lower value. activity change, % at 10 µM. 94,000 tested, 2.3% active; in the data active = activity change below about -80%; inconclusive = no clear call, values can overlap the other calls
KDM4C inh: inhibitors of human demethylase GASC-1 KDM4C. inhibition, % at 12.5 µM. 96,000 tested, 0.15% active. GST-KDM4C 2-372, H3K9me3 peptide, LANCE TR-FRET;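 active = mean replicate inhibition above about 25%, with at least 55% of replicates also reaching it, limit read from the data, passing the limit was not always enough; inconclusive = only one of those two conditions met; inactive = neither condition met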
Target sequence (Q9H3R0 2-372 limits assumed): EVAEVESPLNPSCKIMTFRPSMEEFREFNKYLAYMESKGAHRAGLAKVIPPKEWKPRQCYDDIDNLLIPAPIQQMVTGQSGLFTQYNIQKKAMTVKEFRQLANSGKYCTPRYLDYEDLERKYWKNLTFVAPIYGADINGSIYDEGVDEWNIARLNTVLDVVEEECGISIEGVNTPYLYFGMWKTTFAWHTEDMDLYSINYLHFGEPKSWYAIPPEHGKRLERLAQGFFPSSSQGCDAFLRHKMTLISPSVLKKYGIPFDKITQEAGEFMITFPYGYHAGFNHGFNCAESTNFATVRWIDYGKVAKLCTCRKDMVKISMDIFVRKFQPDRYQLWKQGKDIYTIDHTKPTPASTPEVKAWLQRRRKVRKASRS
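Material: N-terminal GST-fused human GASC-1 (KDM4C) fragment, residues 2-372. Input: 10 nM enzyme. Incubation: enzyme reaction 30 min, then detection 60 min, both room temperature. Doses: one test concentration per compound. Read-out basis: inhibition from TR-FRET ratio decrease. Detection: LANCE TR-FRET, excitation 340 nm, emissions 618 and 671 nm.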
T cruzi growth-2: Trypanosoma cruzi proliferation inhibition; T. cruzi beta-gal in NIH3T3, GalScreen luminescence, 90 h; shares compounds with T cruzi growth-1; inhibition, % at 8.35 µM; 5,600 tested, 72% active;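 active = mean replicate inhibition above about 95% and at least 55% of replicates individually reaching it, limit read from the data; inconclusive = only one of the two criteria is met; inactive = neither criterion is met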
T cruzi growth-3: blocks T. cruzi growth in NIH3T3 host cells. shares compounds with T cruzi growth-1. T. cruzi beta-gal in NIH3T3, GalScreen luminescence, 90 h. inhibition, % at 2.09 µM. 5,600 tested, 21% active;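 active = mean inhibition above about 95%, with at least 55% of replicates also reaching it, limit read from the data; inconclusive = meets just one of the two conditions; inactive = meets neither condition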;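 note: plate controls were neutral control median for no effect and positive control median for full effect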
3T3 cytotox: NIH/3T3 (mouse) viability loss | shares compounds with T cruzi growth-1 | NIH/3T3 viability, CellTiter-Glo ATP luminescence, 90 h | cytotoxicity (signal decrease), % at 8.35 µM | 5,600 tested, 14% active | AID 651742;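 active = mean signal decrease across replicates above about 35% based on untreated-well scatter, with enough replicates individually passing, limit read from the data; inconclusive = no rule stated though some were filed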;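 note: 0% = median of neutral control wells and 100% = median of positive control wells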
3T3 cytotox 2: cytotoxicity in mouse NIH/3T3 fibroblasts; inhibition, % at 24.9 µM; NIH/3T3 viability, CellTiter-Glo ATP luminescence, 90 h; shares compounds with T cruzi growth-1; 5,600 tested, 56% active;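 active = mean loss of cell viability signal at or above a set limit, and enough replicates individually reaching it; inconclusive = meets only the mean limit or only the replicate share; inactive = meets neither condition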;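 note: 0% = median of neutral control wells and 100% = median of positive control wells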
Active calls of the source: *; ? = inconclusive; nt = no result shown; ! = not active in a repeat. Only some compounds are listed: those with a hit (about 5.9% of all), similar ones and a draw of the others.

SMILES	T cruzi growth-1	IDH1 mut inh	Pf Dd2 inh	KDM4C inh	T cruzi growth-2	T cruzi growth-3	3T3 cytotox	3T3 cytotox 2
COc1ccccc1-c1ccc2c(c1)O[C@@H](CN(C)S(=O)(=O)c1ccc(C)cc1)[C@@H](C)CN([C@H](C)CO)S2(=O)=O	126.3*	-2.1	-46.4	1.3	102.7*	86.8	23.7	36.6*
COc1ccc(-c2cnc3c(c2)C(=O)N([C@H](C)CO)C[C@H](C)[C@@H](CN(C)C(=O)CN(C)C)O3)cc1	105.4*	3.6	-6.6	16.8	35.6	3.3	23.3	1.7
COc1ccc(CN(C)C[C@H]2OCCCC[C@H](C)Oc3ccc(NC(=O)C4CCCCC4)cc3C(=O)N([C@H](C)CO)C[C@H]2C)cc1	107.2*	9.0	-53.4	2.0	72.6	34.5	5.3	26.4*
C[C@H]1CN([C@@H](C)CO)S(=O)(=O)c2ccc(C#CCN(C)C)cc2O[C@@H]1CN(C)C(=O)c1ccccc1F	98.9*	-1.6	-28.7	0.6	105.4*	91.5	7.8	16.1
COc1ccc(NC(=O)C(=O)NCc2cccnc2)cc1	nt	0.6	nt	nt	nt	nt	nt	nt
COc1ccc(S(=O)(=O)Nc2ccc3c(c2)C(=O)N([C@@H](C)CO)C[C@@H](C)[C@H](CN(C)S(=O)(=O)c2ccc(F)cc2)OCCCC[C@H](C)O3)cc1	100.4*	nt	-27.6	nt	103.4*	38.8	30.1	4.8
CCCN(C)C[C@@H]1Oc2cc(C#CC3CCCCC3)ccc2S(=O)(=O)N([C@H](C)CO)C[C@H]1C	78.9	-0.2	-20.2	-3.2	nt	nt	nt	nt
C[C@@H]1CCCCO[C@@H](CN(C)C(=O)c2ccccc2)[C@H](C)CN([C@H](C)CO)C(=O)c2cc(NC(=O)Nc3ccc(C(F)(F)F)cc3)ccc2O1	?	nt	-56.7	-0.6	102.6*	117.5*	-6.8	8.8
COC(=O)c1cc(Br)ccc1NC(=O)COc1ccc(C(C)(C)C)cc1	nt	0.0	nt	nt	nt	nt	nt	nt
COc1cccc(-c2ccc3c(c2)O[C@@H](CN(C)Cc2cccnc2)[C@@H](C)CN([C@@H](C)CO)S3(=O)=O)c1	95.2*	5.3	-28.2	0.3	?	71.7	15.6	53.1*
Cc1ccc(S(=O)(=O)Nc2ccc3c(c2)C(=O)N([C@H](C)CO)C[C@@H](C)[C@H](CN(C)C(=O)Nc2ccc(F)cc2)OCCCC[C@@H](C)O3)cc1	98.4*	-0.1	-85.3*	1.9	97.3*	71.9	-1.2	25.4*
C[C@@H]1CN([C@H](C)CO)S(=O)(=O)c2ccc(C3=CCCC3)cc2O[C@@H]1CN(C)S(=O)(=O)c1ccc(F)cc1	121.8*	-2.0	-22.9	10.9	109.6*	40.3	19.6	32.5*
CNC[C@H]1OCc2cnnn2CCCC(=O)N([C@@H](C)CO)C[C@H]1C	119.8*	nt	1.0	-2.2	28.9	60.2	10.7	0.7
CC12CCC(C(=O)Nc3ccncc3)(c3nc4ccccc4nc31)C2(C)C (stereo not given)	nt	3.7	nt	nt	nt	nt	nt	nt
CC(C)NC(=O)N1[C@@H](CO)[C@@H](c2ccccc2)C12CN(Cc1ccccc1)C2	nt	nt	-50.5	-1.6	nt	nt	nt	nt
C[C@H](CO)N1C[C@H](C)[C@H](CN(C)C(=O)Nc2ccc3c(c2)OCO3)OCCCC[C@H](C)Oc2ccc(NC(=O)Nc3ccccc3)cc2C1=O	113.7*	nt	8.8	-0.6	111.8*	55.4	-15.5	-20.3
Cn1cnc(S(=O)(=O)N2CCCCN3[C@@H](CO)[C@H](c4ccc(C#CC5CCCC5)cc4)[C@@H]3C2)c1	105.6*	nt	-38.5	0.8	72.0	-18.4	29.1	100.5*
CC(O)c1nc2ccccc2n1CCOc1ccc(Br)cc1 (stereo not given)	nt	-0.4	nt	nt	nt	nt	nt	nt
CC(C)NC(=O)N1[C@@H](CO)[C@@H](c2ccccc2)C12CN(Cc1ccc(Cl)cc1)C2	nt	nt	-68.9	-1.5	nt	nt	nt	nt
CC(C)CC#Cc1ccc([C@H]2[C@H](CO)N3CCCCN(S(=O)(=O)Cc4ccccc4)C[C@@H]23)cc1	100.2*	nt	?	-2.2	103.7*	91.6	23.7	106.6*
C[C@@H]1CCCCO[C@H](CN(C)C(=O)Nc2ccccc2)[C@H](C)CN([C@H](C)CO)C(=O)c2cc(NC(=O)Cc3ccccc3)ccc2O1	28.7	-0.2	-67.5	0.2	nt	nt	nt	nt
COc1ccc(C#Cc2cnc3c(c2)C(=O)N([C@H](C)CO)C[C@H](C)[C@@H](CN(C)C(=O)Nc2cccc(OC)c2)O3)cc1	110.0*!	0.2	-43.2	-1.2	96.2*	46.8	-4.3	29.0*
COc1cc(CN2C[C@@H]3N[C@H](C2)C3c2ccc(-c3cccc(OC)c3)cc2)cc(OC)c1 (stereo not given in full)	nt	nt	-75.1	0.1	nt	nt	nt	nt
Cc1cccc(NC(=O)CSc2nc(N)c(C#N)c(-c3ccc(F)cc3)c2C#N)c1	nt	0.7	nt	nt	nt	nt	nt	nt
Cc1ccccc1-c1nc(S(=O)(=O)c2ccc(Cl)cc2)c(NCC2CCCO2)o1 (stereo not given)	nt	0.3	nt	nt	nt	nt	nt	nt
SMILES	T cruzi growth-1	IDH1 mut inh	Pf Dd2 inh	KDM4C inh	T cruzi growth-2	T cruzi growth-3	3T3 cytotox	3T3 cytotox 2
COc1ccc(-c2ccc([C@H]3[C@H](CO)N4CCCCN(C(=O)NC(C)C)C[C@@H]34)cc2)cc1	105.2*	nt	-4.3	0.6	113.5*	37.9	13.5	24.8*
O=C(Nc1ccccc1Cl)N1C[C@H]2[C@@H](c3ccccc31)[C@H](CO)N2Cc1ccccc1	99.7*	nt	-9.2	-2.1	82.2	8.2	-7.0	11.8
O=C(CSc1ncn[nH]1)Nc1ccc(-c2nc3ccccc3s2)cc1	nt	0.0	nt	nt	nt	nt	nt	nt
COc1ccc(S(=O)(=O)N(C)C[C@@H]2OCCCC[C@H](C)Oc3ccc(NS(=O)(=O)c4cccs4)cc3C(=O)N([C@H](C)CO)C[C@@H]2C)cc1	-8.4	-2.1	-38.9	0.1	nt	nt	nt	nt
O=S(=O)(NC1c2cccc3cccc(c23)C1Sc1nnnn1-c1ccccc1)c1ccccc1 (stereo not given)	nt	0.2	nt	nt	nt	nt	nt	nt
COc1cc(NC(=O)c2ccccc2)c(OC)cc1NC(=O)COc1ccc(Cl)cc1Cl	nt	0.7	nt	nt	nt	nt	nt	nt
C[C@H]1CN([C@@H](C)CO)S(=O)(=O)c2ccc(C#Cc3ccccc3)cc2O[C@H]1CN(C)CC1CC1	117.1*	-0.1	-82.8*	-2.5	102.8*	52.0	33.7	105.4*
